In paper PMC12618661 (NPJ Science of Food, 2025):
Values after ≈ are worked out from the molar mass of the structure shown. Blank lines part the entries; values can stand above or below the molecule they belong to.

Tests used:
[1] = Water solubility evaluation; assay type: physicochemical; conditions: deionized water
How it was run: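 Compound was added to deionized water to supersaturation and stirred for 24 h at 25 °C. The mixture was centrifuged at 8000 × g, 25 °C, for 20 min. The supernatant was freeze-dried and the residue weighed.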

[2] = system: mammalian mucosal α-glucosidase (rat intestinal acetone powder, RIAP); assay: Glucose generation rate; assay type: in vitro ADME; conditions: 5 mg/mL substrate, RIAP-derived α-glucosidase, 2 h
How it was run: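 Rat intestinal acetone powder (0.5 g) was extracted in 10 mL 100 mM sodium phosphate (pH 6.2) at 4 °C for 24 h and centrifuged. The supernatant was freeze-dried and re-dissolved in 10 mL of the same buffer as α-glucosidase. Test compound at 5 mg/mL was incubated with the enzyme. Aliquots were taken at 0, 10, 20, 30, 60 and 120 min, heat-inactivated for 10 min, and glucose was measured with a glucose assay kit.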

[3] = Static in vitro digestion simulation; assay type: in vitro ADME, human; conditions: oral, gastric and intestinal phases, 37 °C
How it was run: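 Static digestion of 50 mg test compound ran at 37 °C with stirring. Oral phase: saliva pH 7.0 (1.5 mM CaCl₂, 75 U/mL amylase), sampled at 5 min. Samples were heat-stopped (100 °C, 5 min), centrifuged and filtered, and glucose was measured by kit.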

[4] = vs sucrose; stated without own test, ref not given; cited from earlier work
[5] = Thermogravimetric analysis; assay type: physicochemical; conditions: TGA
[6] = pH stability in Britton–Robinson buffer; assay type: physicochemical
How it was run: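 Compound was dissolved at 0.05% (w/v) in Britton–Robinson buffer over pH 1.4–10. The amount remaining was quantified by HPLC.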

[7] = Storage stability in aqueous solution; assay type: physicochemical; conditions: 1 month, 25 °C
How it was run: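 Aqueous solutions of 1–2% (w/v) were held at 25 °C for up to 1 month. Compound remaining in the supernatant at 0, 7, 15 and 30 days was quantified by HPLC.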

[8] = system: HFD-fed C57BL/6 N mice; assay: HFD-induced obesity in mice: body weight, intake, tissue weight, histology; assay type: in vivo, mouse; conditions: 0.2 g/L in drinking water, 16 weeks
How it was run: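 Eight-week-old C57BL/6N mice were kept on a 60% kcal-fat HFD for 16 weeks with test compound at 0.2 g/L in drinking water ad libitum, or plain water. Estimated intake was about 0.675 mg/mouse/day. Body weight was taken weekly and food/water every other day (n = 10). Median-weight mice gave formalin-fixed paraffin sections (gWAT 7 μm, liver 5 μm), H&E stained (n = 5). Adipocyte size came from about 3,000 cells, four images per mouse. Data are mean ± SEM.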

[9] = system: HFD-fed C57BL/6 N mice; assay: Immunoblot of tissue lysates from HFD-fed mice; assay type: in vivo, mouse; conditions: 0.2 g/L in drinking water, 16 weeks
How it was run: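 Mice were on a 16-week 60% kcal-fat HFD with test compound at 0.2 g/L in drinking water or plain water. Liver, gWAT and BAT lysates came from median-body-weight mice. Equal protein was run on SDS-PAGE, transferred to nitrocellulose and blocked in 5% skim milk. Primary antibodies (ACC, FAS, UCP1, p-PLIN, HSP90) ran overnight at 4 °C, then secondary 2–3 h at room temperature. Detection was by ECL with band densitometry, n = 4 per group.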

[10] = system: HFD-fed C57BL/6 N mice; assay: Serum analysis of HFD-fed mice; assay type: in vivo, mouse; conditions: 0.2 g/L in drinking water, 16 weeks
How it was run: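 After 16 weeks of 60% kcal-fat HFD with test compound at 0.2 g/L in drinking water or plain water, mice were euthanised with CO2. Blood was taken by cardiac puncture. An automated chemistry analyser measured serum cholesterol, TG, ALT, AST and glucose (n = 5 per group). Data are mean ± SEM with one-way ANOVA and Dunnett's or Tukey's test.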

[11] = TGA; cited from earlier work
[12] = system: rats; conditions: cited from earlier work

solubility at 24 h [1]: 11 ± 3.11 mg/mL (≈ 13.6 mM)
Glucose released [2]: almost no glucose release
Hydrolysis in in vitro simulated digestion [3]: 2%
Molecule: C=C1C[C@@]23CC[C@H]4[C@@](C)(CCC[C@@]4(C)C(=O)O[C@@H]4O[C@H](CO)[C@@H](O)[C@H](O)[C@H]4O)[C@@H]2CC[C@]1(O[C@@H]1O[C@H](CO)[C@@H](O)[C@H](O)[C@H]1O[C@@H]1O[C@H](CO)[C@@H](O)[C@H](O)[C@H]1O)C3 [ST, stevioside]
Sweetness relative to sucrose [4]: 250 times

Molecule: rebaudioside A [Reb A]
Water solubility ([1]; stirred 24 h at 25 °C): 5.10 ± 2.93 mg/mL
Temperature at which second-stage mass loss commenced [5]: 280–290 °C
Initial mass retained at 597 °C ([5]; 597 °C): 9.92 ± 0.45%
Initial mass retained, second-stage mass loss ([5]; stage commencing at approximately 280–290 °C): 19.89 ± 1.67%
Initial concentration retained at pH 1.4 ([6]; pH 1.4, 0.05% (w/v) in Britton–Robinson buffer): 25.26 ± 3.19%
Initial concentration retained at pH 2 ([6]; pH 2, 0.05% (w/v) in Britton–Robinson buffer): 82.67 ± 2.39%
Initial concentration retained at pH 10 ([6]; pH 10, 0.05% (w/v) in Britton–Robinson buffer): 84.56 ± 1.68%
Initial concentration remaining after storage, 1% (w/v) aqueous solution ([7]; 1% (w/v)): 52.61 ± 1.69%
Initial concentration remaining after storage, 2% (w/v) aqueous solution ([7]; 2% (w/v)): 32.14 ± 3.78%
Glucose released [2]: almost no glucose release
Hydrolysis in in vitro simulated digestion [3]: 2%
Crown-like structure (CLS) in gWAT, inflammatory indicator [8]: significantly increased
Number of large adipocytes in gWAT [8]: remained unchanged
Water intake and food consumption [8]: comparable across the groups
gWAT weight [8]: did not increase
Body weight ([8]; vs control): no effect
ACC protein expression in liver [9]: increased
p-PLIN protein level in gWAT ([9]; vs control): substantially decreased
Serum TG [10]: remained unchanged
Serum cholesterol [10]: remained unchanged
Second-stage mass loss temperature previously reported [11]: 284.71 °C
No-observed-adverse-effect level (NOAEL) [12]: 4100 mg/kg/day
Sweetness relative to sucrose [4]: 250 times
